Source: ChEMBL document CHEMBL4406810, “Modifications on the Amino-3,5-dicyanopyridine Core To Obtain Multifaceted Adenosine Receptor Ligands with Antineuropathic Activity” (J Med Chem, 2019)
The source made the active and inactive calls.

Assays:
[1] = Half life in Sprague-Dawley rat plasma at 1 uM by LC-MS/MS analysis; type: ADME, cell-free
Procedure, shortened: (§1)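 Analyte spiked at 1 µM into human plasma or heparinized Sprague-Dawley male rat plasma (or PBS). Incubated at 37°C for 0, 30, 60, 120 min in triplicate. Internal standard added, centrifuged, dried, reconstituted. Quantified by LC-MS/MS (ESI negative, MRM) against a 0–1 µM calibration. Half-life from concentration-time profile.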

Adenosine receptor A2b [2] = target: T1, Adenosine receptor A2b (Homo sapiens, UniProt P29275); assay: Agonist activity at human A2B expressed in CHO cells assessed as stimulation of cAMP production by alphascreen assay; type: functional, cell-based
T1 sequence (P29275 whole entry): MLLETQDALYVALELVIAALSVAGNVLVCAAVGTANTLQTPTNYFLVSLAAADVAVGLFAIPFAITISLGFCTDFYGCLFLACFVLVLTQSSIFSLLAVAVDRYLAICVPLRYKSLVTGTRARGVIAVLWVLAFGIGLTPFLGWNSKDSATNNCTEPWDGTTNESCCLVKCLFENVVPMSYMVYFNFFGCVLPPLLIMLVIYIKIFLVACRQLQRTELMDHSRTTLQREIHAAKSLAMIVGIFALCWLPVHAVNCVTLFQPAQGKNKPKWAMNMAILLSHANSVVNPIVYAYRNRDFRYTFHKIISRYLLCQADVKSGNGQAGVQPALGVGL
Procedure, shortened: (§2)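 Compounds tested alone at final 1 nM to 1 µM. cAMP measured by AlphaScreen. Efficacy taken at 1 µM relative to NECA 1 µM (=100%). Four independent experiments in triplicate.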

Adenosine receptor A1 [3] = target: T2, Adenosine receptor A1 (Homo sapiens, UniProt P30542); assay: Antagonist activity at human A1AR expressed in CHO cells assessed as suppression of CCPA-induced inhibition of forskolin-stimulated cAMP production by alphascreen assay; type: functional, cell-based
T2 sequence (P30542 whole entry): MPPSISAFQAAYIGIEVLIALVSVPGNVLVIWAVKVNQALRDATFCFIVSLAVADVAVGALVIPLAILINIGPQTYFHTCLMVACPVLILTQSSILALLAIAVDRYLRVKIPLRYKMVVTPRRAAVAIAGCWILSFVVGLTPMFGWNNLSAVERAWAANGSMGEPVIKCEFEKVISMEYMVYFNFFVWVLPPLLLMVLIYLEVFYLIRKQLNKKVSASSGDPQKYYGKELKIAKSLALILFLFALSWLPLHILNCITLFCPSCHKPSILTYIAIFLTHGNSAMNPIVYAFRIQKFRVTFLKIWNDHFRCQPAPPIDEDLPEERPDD
Procedure, shortened: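 hA1 CHO cells in HBSS with HEPES, Ro 20-1724 (phosphodiesterase inhibitor), BSA and adenosine deaminase. Forskolin 5 µM with CCPA 1 nM. […] AlphaScreen detection. IC50 and Emax by sigmoid fit. Four independent experiments in triplicate.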

Adenosine receptor A2a [4] = target: T3, Adenosine receptor A2a (Homo sapiens, UniProt P29274); assay: Displacement of [3H]ZM241385 from human A2AR expressed in CHO cell membranes measured after 60 mins by scintillation counting method
Procedure, shortened: (§3)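 Nonspecific binding defined with 1 µM ZM241385. Filtered on GF/B, scintillation counted. Ki by Cheng–Prusoff. Percent inhibition at 1 µM. Four experiments in triplicate.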

[5] = target: T4, Adenosine receptor A3 (Homo sapiens) (UniProt P0DMS8); assay: Displacement of [125I]ABMECA from human A3R expressed in CHO cell membranes at 1 uM measured after 120 mins by scintillation counting method relative to control
T4 sequence (whole entry): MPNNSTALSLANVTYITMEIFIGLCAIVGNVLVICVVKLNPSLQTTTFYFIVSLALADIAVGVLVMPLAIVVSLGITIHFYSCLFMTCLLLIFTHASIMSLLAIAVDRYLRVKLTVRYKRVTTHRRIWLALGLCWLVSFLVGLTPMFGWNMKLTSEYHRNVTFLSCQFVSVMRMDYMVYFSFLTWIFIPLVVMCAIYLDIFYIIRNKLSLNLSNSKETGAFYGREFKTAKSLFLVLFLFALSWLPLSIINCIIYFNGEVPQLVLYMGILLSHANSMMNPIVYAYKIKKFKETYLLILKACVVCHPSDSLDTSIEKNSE
Procedure, shortened: (§4)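 Nonspecific binding with 1 µM AB-MECA. GF/B filtration and counting. Ki via Cheng–Prusoff. Percent inhibition at 1 µM. Four experiments in triplicate.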

CHO = assay: Effect on cAMP level in wild-type CHO cells at 0.001 to 1 uM by alphascreen assay; type: functional, cell-based; details: Cricetulus griseus
Procedure, shortened: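 Compounds at 1 nM to 1 µM final concentrations. cAMP quantified with AlphaScreen kit. Four independent experiments, each in triplicate.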

[6] = target: T5, Adenosine receptor A2b (Homo sapiens) (UniProt P29275); assay: Agonist activity at human A2B expressed in CHO cells assessed as stimulation of cAMP production at 1 uM by alphascreen assay relative to NECA; type: functional, cell-based; procedure, shortened: as §2
T5 sequence (whole entry): T1 sequence (P29275 whole entry)

Adenosine receptor A1 [7] = target: T2, Adenosine receptor A1; assay: Displacement of [3H]DPCPX from human A1AR expressed in CHO cell membranes measured after 90 mins by scintillation counting method
Procedure, shortened: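 Nonspecific binding with 1 µM DPCPX. GF/B filtration and scintillation counting. Ki by Cheng–Prusoff. Inhibition % at 1 µM. Four experiments in triplicate.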

Adenosine receptor A2b [8] = target: T1, Adenosine receptor A2b; assay: Antagonist activity at human A2BR expressed in CHO cells assessed as inhibition of NECA-stimulated cAMP production by alphascreen assay; type: functional, cell-based
Procedure, shortened: (§5)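 Compounds added at 1 nM to 1 µM final, with percent inhibition read at 1 µM. AlphaScreen cAMP read-out. IC50 by sigmoid non-linear regression. Four independent experiments in triplicate.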

[9] = target: T6, Adenosine receptor A1 (Homo sapiens) (UniProt P30542); assay: Inverse agonist activity at human A1AR expressed in CHO cells assessed as increase in forskolin-stimulated cAMP production by alphascreen assay relative to DPCPX; type: functional, cell-based
T6 sequence (whole entry): T2 sequence (P30542 whole entry)
Procedure, shortened: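 Compounds at 1 nM to 1 µM. cAMP rise measured by AlphaScreen. EC50 from sigmoid fit. […] Four independent experiments in triplicate.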

Mus musculus [10] = assay: (§6) Antinociceptive activity in CD-1 albino mouse model of oxaliplatin-induced neuropathic pain assessed as increase in licking latency at 0.3 mg/kg, po treated on day 15 post oxaliplatin treatment and measured at 15 to 60 mins post dose by cold plate test; type: functional, organism-based
Procedure, shortened: (§7)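 Male CD-1 mice (22–25 g) given oxaliplatin 2.4 mg/kg i.p. in 5% glucose on days 1-2, 5-9 and 12-14. On day 15, single oral dose (test compounds in 1% CMC). Cold plate at 4 °C, latency to paw licking or lifting, 60 s cut-off, read 15–60 min post dose. 10 mice/group in two sets. ANOVA with Bonferroni.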

Adenosine receptor A2a [11] = target: T3, Adenosine receptor A2a; assay: Antagonist activity at human A2AR expressed in CHO cells assessed as inhibition of CGS21680-stimulated cAMP production by alphascreen assay; type: functional, cell-based
Adenosine receptor A3 = target: T7, Adenosine receptor A3 (Homo sapiens, UniProt P0DMS8); assay: Displacement of [125I]ABMECA from human A3R expressed in CHO cell membranes measured after 120 mins by scintillation counting method; procedure, shortened: as §4
T7 sequence (P0DMS8 whole entry): T4 sequence (whole entry)

Mus musculus [12] = assay: Antinociceptive activity in CD-1 albino mouse model of oxaliplatin-induced neuropathic pain assessed as increase in licking latency at 1 mg/kg, po treated on day 15 post oxaliplatin treatment and measured at 15 to 60 mins post dose by cold plate test; type: functional, organism-based; procedure, shortened: as §7
Adenosine receptor A1 [13] = target: T2, Adenosine receptor A1; assay: Inverse agonist activity at human A1AR expressed in CHO cells assessed as increase in forskolin-stimulated cAMP production by alphascreen assay; type: functional, cell-based
Procedure, shortened: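 Compounds at 1 nM to 1 µM. cAMP rise measured by AlphaScreen. EC50 from sigmoid fit. Four independent experiments in triplicate.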

[14] = Half life in human plasma at 1 uM by LC-MS/MS analysis; type: ADME, cell-free; procedure, shortened: as §1
Mus musculus [15] = assay: as §6, with “10” for “0.3”, “dose in presence of nonspecific nAChR antagonist mecamylamine” for “dose”; type: functional, organism-based
Procedure, shortened: (§8)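 Oxaliplatin neuropathy in male CD-1 mice (2.4 mg/kg i.p., 10 injections, days 1-14). Day 15: mecamylamine 2 mg/kg i.p. or methyllycaconitine 6 mg/kg i.p. given 15 min before the oral dose. Cold plate (4 °C) licking/lifting latency with 60 s cut-off, measured over time after dosing. 10 mice/group, two sets.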

Mus musculus [16] = assay: Antinociceptive activity in CD-1 albino mouse model of oxaliplatin-induced neuropathic pain assessed as increase in licking latency at 10 mg/kg, po treated on day 15 post oxaliplatin treatment and measured at 15 to 60 mins post dose by cold plate test; type: functional, organism-based; procedure, shortened: as §7
Mus musculus [17] = assay: as §6, with “dose in presence of nonspecific nAChR antagonist mecamylamine” for “dose”; type: functional, organism-based; procedure, shortened: as §8
Mus musculus [18] = assay: as §6, with “dose in presence of alpha7 nAChR antagonist methyllycaconitine” for “dose”; type: functional, organism-based; procedure, shortened: as §8
Mus musculus [19] = assay: Antinociceptive activity in CD-1 albino mouse model of oxaliplatin-induced neuropathic pain assessed as increase in licking latency at 0.01 to 0.3 mg/kg, po treated on day 15 post oxaliplatin treatment and measured at 15 to 45 mins post dose by cold plate test; type: functional, organism-based; procedure, shortened: as §7
[20] = target: T5, Adenosine receptor A2b (Homo sapiens); assay: Antagonist activity at human A2BR expressed in CHO cells assessed as inhibition of NECA-stimulated cAMP production at 1 uM by alphascreen assay relative to control; type: functional, cell-based; procedure, shortened: as §5
Mus musculus [21] = assay: Antinociceptive activity in CD-1 albino mouse model of oxaliplatin-induced neuropathic pain assessed as increase in licking latency at 0.1 to 0.3 mg/kg, po treated on day 15 post oxaliplatin treatment and measured at 15 to 45 mins post dose by cold plate test; type: functional, organism-based; procedure, shortened: as §7
Adenosine receptor A2a [22] = target: T3, Adenosine receptor A2a; assay: Displacement of [3H]ZM241385 from human A2AR expressed in CHO cell membranes at 1 uM measured after 60 mins by scintillation counting method relative to control; procedure, shortened: as §3
Mus musculus [23] = assay: Antinociceptive activity in CD-1 albino mouse model of oxaliplatin-induced neuropathic pain assessed as increase in licking latency at 0.1 to 0.3 mg/kg, po treated on day 15 post oxaliplatin treatment and measured at 30 to 60 mins post dose by cold plate test; type: functional, organism-based; procedure, shortened: as §7

T3 sequence (P29274 whole entry): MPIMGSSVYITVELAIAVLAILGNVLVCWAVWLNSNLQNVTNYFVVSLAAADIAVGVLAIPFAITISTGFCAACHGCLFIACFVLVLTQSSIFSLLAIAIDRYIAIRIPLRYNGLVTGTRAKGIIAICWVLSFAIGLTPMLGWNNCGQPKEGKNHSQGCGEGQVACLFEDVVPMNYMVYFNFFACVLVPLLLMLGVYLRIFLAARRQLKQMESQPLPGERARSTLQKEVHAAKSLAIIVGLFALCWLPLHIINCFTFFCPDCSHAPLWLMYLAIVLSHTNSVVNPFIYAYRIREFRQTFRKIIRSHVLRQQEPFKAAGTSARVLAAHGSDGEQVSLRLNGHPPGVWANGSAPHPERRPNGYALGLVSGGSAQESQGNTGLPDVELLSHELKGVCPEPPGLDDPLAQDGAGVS

Row | SMILES | EC50 (Adenosine receptor A2b [2]) [nM] | Ki (Adenosine receptor A2a [4]) [nM] | inhibition [5] [%] | Efficacy [6] [%] | Ki (Adenosine receptor A1 [7]) [nM] | Emax [9] [%] | IC50 (Adenosine receptor A2a [11]) [nM] | EC50 (Adenosine receptor A1 [13]) [nM] | Activity (CHO) | other results
1 | CCOC(=O)[C@H](CCc1ccccc1)N[C@@H](C)C(=O)N1CCC[C@H]1C(=O)O |  |  |  |  |  |  |  |  |  | half-life at 1 µM [1]: 22 min
2 | CCOC(=O)C(C)c1cccc(C(=O)c2ccccc2)c1 (stereo not drawn) |  |  |  |  |  |  |  |  |  | half-life at 1 µM [14]: 100 min
3 | Cn1c(=O)c2c(ncn2C)n(C)c1=O |  |  |  |  |  |  |  |  |  | Activity (Mus musculus [15]): inactive; Activity (Mus musculus [16]): Active
4 | COC(=O)c1cccc(CSc2nc(N)c(C#N)c(-c3ccco3)c2C#N)c1 | > 1000 | 68 | 26 | 7 | 7.22 | 35 | 313 | 1.43 | inactive | inhibition [20]: 25%; Activity (Mus musculus [17]): inactive; half-life at 1 µM [1]: ≥ 240 min; Activity (Mus musculus [18]): inactive; Activity (Mus musculus [21]): Active; half-life at 1 µM [14]: ≥ 240 min
5 | N#Cc1c(NC2CC2)nc(SCCO)c(C#N)c1-c1ccco1 | > 1000 |  | 30 | 4 | 89 |  |  |  | inactive | IC50 (Adenosine receptor A1 [3]): 118 nM; inhibition (Adenosine receptor A2a [22]): 30%
6 | N#Cc1c(N)nc(SCc2cccc(C(=O)O)c2)c(C#N)c1-c1ccco1 | > 1000 | 581 |  | 1 | 4.12 | 45 |  | 8.92 | inactive | inhibition [20]: 12%; Ki (Adenosine receptor A3): 611 nM; Activity (Mus musculus [23]): Active

Now from value to molecule, other results behind:

Row | EC50 (Adenosine receptor A2b [2]) [nM] | Ki (Adenosine receptor A2a [4]) [nM] | inhibition [5] [%] | Efficacy [6] [%] | Ki (Adenosine receptor A1 [7]) [nM] | Emax [9] [%] | IC50 (Adenosine receptor A2a [11]) [nM] | EC50 (Adenosine receptor A1 [13]) [nM] | SMILES | Activity (CHO) | other results
7 | > 1000 | 461 | 14 | 3 | 65 |  |  |  | N#Cc1c(NCc2ccccc2)nc(SCCO)c(C#N)c1-c1ccco1 | inactive | IC50 (Adenosine receptor A1 [3]): 76 nM
8 | > 1000 | 67 |  | 6 | 1.32 | 31 | 58 | 2.84 | N#Cc1c(N)nc(SCc2cccc(C(N)=O)c2)c(C#N)c1-c1ccco1 | inactive | IC50 (Adenosine receptor A2b [8]): 13 nM; Activity (Mus musculus [10]): inactive; Ki (Adenosine receptor A3): 326 nM; Activity (Mus musculus [12]): Active
9 | > 1000 | 31 | 25 | 4 | 0.98 | 98 | 22 | 4.97 | N#Cc1c(N)nc(SCc2cccc(CO)c2)c(C#N)c1-c1ccco1 | inactive | Activity (Mus musculus [17]): inactive; IC50 (Adenosine receptor A2b [8]): 152 nM; Activity (Mus musculus [18]): inactive; Activity (Mus musculus [19]): Active
